{"source": "ChEMBL document CHEMBL4038332", "about": "“Substituted N-Phenyl-5-(2-(phenylamino)thiazol-4-yl)isoxazole-3-carboxamides Are Valuable Antitubercular Candidates that Evade Innate Efflux Machinery” (J Med Chem, 2017)", "format_in_all_cases": "functional", "key": {"[1]": {"tested_on": "Mycobacterium tuberculosis", "test": "Antimycobacterial activity against patient derived INH/RIF resistance Mycobacterium tuberculosis isolate 2 incubated for 7 days by MTT-based broth microdilution assay", "conditions": "isolate 2, 168 h", "outline": "(§1)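 Drug-resistant clinical isolates from Lisbon patients (2008–2009) grown in MB7H9 + 10% OADC at 37 °C to OD600 0.8, diluted to ~10^5 cells/mL; equal volume added to 2-fold serial compound dilutions. Plates sealed, 7 days at 37 °C, then MTT to final 2.5% overnight; MIC = lowest concentration with no colour change; triplicate.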"}, "[2]": {"tested_on": "Mycobacterium tuberculosis", "test": "Antimycobacterial activity against patient derived INH/RIF resistance Mycobacterium tuberculosis isolate 1 incubated for 7 days by MTT-based broth microdilution assay", "conditions": "isolate 1, 168 h", "outline": "as §1"}, "[3]": {"tested_on": "Mycobacterium tuberculosis", "test": "Antimycobacterial activity against patient derived extreme drug resistance Mycobacterium tuberculosis isolate 3 incubated for 7 days by MTT-based broth microdilution assay", "conditions": "isolate 3, 168 h", "outline": "as §1"}}, "data": [{"smiles": "Cc1ccc(Nc2nc(-c3cc(C(=O)Nc4ccccc4)no3)cs2)cc1", "values": [{"measurement": "MIC90", "setting": "[1]", "result": 1, "unit": "µg/mL"}, {"measurement": "MIC90", "setting": "[2]", "result": 2, "unit": "µg/mL"}, {"measurement": "MIC90", "setting": "[3]", "result": 2, "unit": "µg/mL"}]}, {"smiles": "Cc1ccc(Nc2nc(-c3cc(C(=O)Nc4ccccn4)no3)cs2)cc1", "values": [{"measurement": "MIC90", "setting": "[1]", "result": 1, "unit": "µg/mL"}, {"measurement": "MIC90", "setting": "[2]", "result": 2, "unit": "µg/mL"}, {"measurement": "MIC90", "setting": "[3]", "result": 2, "unit": "µg/mL"}]}]}
